Assays:
Rattus norvegicus [1] = experiment: Iron-clearing efficiency in non-iron-overloaded Sprague-Dawley rat at 300 umol/kg, po after 24 hrs relative to control; format: functional
Outline: (§1)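 Male Sprague–Dawley rats (400–450 g), not iron-loaded and bile duct-cannulated, got one dose of 50, 150 or 300 µmol/kg po, or 300 µmol/kg sc. Vehicle was water or the monosodium salt. Bile was collected every 3 h for 24 h and urine at 24 h. Iron was measured by atomic absorption. Efficiency was treated minus control iron excretion, divided by theoretical output (2:1 ligand:iron), as a percent; mean ± SEM.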

Rattus norvegicus [2] = experiment: Iron-clearing efficiency in non-iron-overloaded Sprague-Dawley rat at 150 umol/kg, po after 24 hrs relative to control; format: functional; outline: as §1
Rattus norvegicus [3] = experiment: Iron-clearing efficiency in non-iron-overloaded Sprague-Dawley rat at 50 umol/kg, po after 24 hrs relative to control; format: functional; outline: as §1
Rattus norvegicus [4] = experiment: Iron-clearing efficiency in non-iron-overloaded Sprague-Dawley rat bile assessed as iron excretion at 300 umol/kg, po; format: functional; outline: as §1
Rattus norvegicus [5] = experiment: Iron-clearing efficiency in non-iron-overloaded Sprague-Dawley rat bile assessed as iron excretion at 150 umol/kg, po; format: functional; outline: as §1
Rattus norvegicus [6] = experiment: Iron-clearing efficiency in non-iron-overloaded Sprague-Dawley rat bile assessed as iron excretion at 50 umol/kg, po; format: functional; outline: as §1
Rattus norvegicus [7] = experiment: Iron-clearing efficiency in non-iron-overloaded Sprague-Dawley rat at 300 umol/kg, sc after 24 hrs relative to control; format: functional; outline: as §1
Sapajus apella [8] = experiment: Iron-clearing efficiency in iron-overloaded Cebus apella at 150 umol/kg, po after 2 days relative to control; format: functional
Outline: (§2)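 Monkeys (Cebus apella, 3.5–4 kg) were iron-loaded to about 500 mg Fe/kg with iv iron dextran and rested at least 60 days. They then got one 150 µmol/kg dose, po or sc. Feces and urine were collected every 24 h from 4 days before to 5 days after dosing, and iron was measured by flame atomic absorption. Efficiency was the 2-day post-drug iron minus the 4-day pre-drug baseline, divided by theoretical output (2:1 ligand:iron); mean ± SEM.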

Sapajus apella [9] = experiment: Iron-clearing efficiency in iron-overloaded Cebus apella at 150 umol/kg, sc after 2 days relative to control; format: functional; outline: as §2
Rattus norvegicus [10] = experiment: Toxicity in non-iron-overloaded Sprague-Dawley rat assessed as survival at 384 umol/kg/day, po after 10 days by non-renal perfusion protocol; format: organism-based; conditions: in vivo, 240 h
Outline: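 Non-iron-loaded male Sprague–Dawley rats (250–300 g) were fasted overnight and gavaged po once daily for 10 days at 384 µmol/kg/day. They were fed about 3 h postdose with 5 h food access, then fasted again. Survival was followed over the exposure. Euthanasia was 24 h after the last dose, with extensive tissue histopathology.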

Rattus norvegicus [11] = experiment: Nephrotoxicity in Sprague-Dawley rat assessed as heavy vacuolized renal tubules at […] for 7 days by renal perfusion studies; format: toxicity, organism-based; conditions: in vivo, 168 h, in the assay text read “237 umol/kg” for “273 umol/kg”
Outline: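 Male Sprague–Dawley rats (200–250 g), fasted overnight, got 237 µmol/kg/dose po twice daily (474 µmol/kg/day) for 7 days and were fed about 3 h post-drug. Untreated age-matched rats were controls. One day post-drug, under pentobarbital, kidneys were perfusion-fixed with glutaraldehyde in Tyrode's buffer and embedded in TAAB. 500 nm sections were stained with toluidine blue and examined by light microscopy at 400×.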

Liver [12] = experiment: Biodistribution in Sprague-Dawley rat liver assessed per gram tissue wet weight at 300 umol/kg, sc after 1 hr; format: ADME, organism-based; conditions: in vivo
Liver [13] = experiment: Biodistribution in Sprague-Dawley rat liver assessed per gram tissue wet weight at 300 umol/kg, po after 1 hr; format: ADME, organism-based; conditions: in vivo
Outline: (§3)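 Male Sprague–Dawley rats (250–350 g) got one 300 µmol/kg dose, po or sc. Vehicle was water or the monosodium salt (free acid plus 1 equiv NaOH). Three rats per time point were euthanized by CO2 at 1, 2 or 4 h. Plasma came from citrated cardiac blood; liver, kidney, heart and pancreas were removed. Drug levels were measured by HPLC with UV detection at 310 nm against linear calibration curves (detection limit 0.25 µM).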

Liver [14] = experiment: Biodistribution in Sprague-Dawley rat liver assessed per gram tissue wet weight at 300 umol/kg, sc after 2 hrs; format: ADME, organism-based; conditions: in vivo
Liver [15] = experiment: Biodistribution in Sprague-Dawley rat liver assessed per gram tissue wet weight at 300 umol/kg, po after 2 hrs; format: ADME, organism-based; conditions: in vivo; outline: as §3
Liver [16] = experiment: Biodistribution in Sprague-Dawley rat liver assessed per gram tissue wet weight at 300 umol/kg, sc after 4 hrs; format: ADME, organism-based; conditions: in vivo
Liver [17] = experiment: Biodistribution in Sprague-Dawley rat liver assessed per gram tissue wet weight at 300 umol/kg, po after 4 hrs; format: ADME, organism-based; conditions: in vivo; outline: as §3
Kidney [18] = experiment: Biodistribution in Sprague-Dawley rat kidney assessed per gram tissue wet weight at 300 umol/kg, sc after 1 hr; format: ADME, organism-based; conditions: in vivo
Kidney [19] = experiment: Biodistribution in Sprague-Dawley rat kidney assessed per gram tissue wet weight at 300 umol/kg, po after 1 hr; format: ADME, organism-based; conditions: in vivo; outline: as §3
Kidney [20] = experiment: Biodistribution in Sprague-Dawley rat kidney assessed per gram tissue wet weight at 300 umol/kg, sc after 2 hrs; format: ADME, organism-based; conditions: in vivo
Kidney [21] = experiment: Biodistribution in Sprague-Dawley rat kidney assessed per gram tissue wet weight at 300 umol/kg, po after 2 hrs; format: ADME, organism-based; conditions: in vivo; outline: as §3
Kidney [22] = experiment: Biodistribution in Sprague-Dawley rat kidney assessed per gram tissue wet weight at 300 umol/kg, sc after 4 hrs; format: ADME, organism-based; conditions: in vivo
Kidney [23] = experiment: Biodistribution in Sprague-Dawley rat kidney assessed per gram tissue wet weight at 300 umol/kg, po after 4 hrs; format: ADME, organism-based; conditions: in vivo; outline: as §3
Heart [24] = experiment: Biodistribution in Sprague-Dawley rat heart assessed per gram tissue wet weight at 300 umol/kg, sc after 1 hr; format: ADME, organism-based; conditions: in vivo
Heart [25] = experiment: Biodistribution in Sprague-Dawley rat heart assessed per gram tissue wet weight at 300 umol/kg, po after 1 hr; format: ADME, organism-based; conditions: in vivo; outline: as §3
Heart [26] = experiment: Biodistribution in Sprague-Dawley rat heart assessed per gram tissue wet weight at 300 umol/kg, sc after 2 hrs; format: ADME, organism-based; conditions: in vivo
Heart [27] = experiment: Biodistribution in Sprague-Dawley rat heart assessed per gram tissue wet weight at 300 umol/kg, po after 2 hrs; format: ADME, organism-based; conditions: in vivo; outline: as §3
Heart [28] = experiment: Biodistribution in Sprague-Dawley rat heart assessed per gram tissue wet weight at 300 umol/kg, sc after 4 hrs; format: ADME, organism-based; conditions: in vivo
Pancreas [29] = experiment: Biodistribution in Sprague-Dawley rat pancreas assessed per gram tissue wet weight at 300 umol/kg, sc after 1 hr; format: ADME, organism-based; conditions: in vivo
Pancreas [30] = experiment: Biodistribution in Sprague-Dawley rat pancreas assessed per gram tissue wet weight at 300 umol/kg, po after 1 hr; format: ADME, organism-based; conditions: in vivo; outline: as §3
Pancreas [31] = experiment: Biodistribution in Sprague-Dawley rat pancreas assessed per gram tissue wet weight at 300 umol/kg, sc after 2 hrs; format: ADME, organism-based; conditions: in vivo
Pancreas [32] = experiment: Biodistribution in Sprague-Dawley rat pancreas assessed per gram tissue wet weight at 300 umol/kg, po after 2 hrs; format: ADME, organism-based; conditions: in vivo; outline: as §3
Pancreas [33] = experiment: Biodistribution in Sprague-Dawley rat pancreas assessed per gram tissue wet weight at 300 umol/kg, sc after 4 hrs; format: ADME, organism-based; conditions: in vivo
Plasma [34] = experiment: Biodistribution in Sprague-Dawley rat plasma at 300 umol/kg, sc after 1 hr; format: ADME, organism-based; conditions: in vivo
Plasma [35] = experiment: Biodistribution in Sprague-Dawley rat plasma at 300 umol/kg, po after 1 hr; format: ADME, organism-based; conditions: in vivo; outline: as §3
Plasma [36] = experiment: Biodistribution in Sprague-Dawley rat plasma at 300 umol/kg, sc after 2 hrs; format: ADME, organism-based; conditions: in vivo
Plasma [37] = experiment: Biodistribution in Sprague-Dawley rat plasma at 300 umol/kg, po after 2 hrs; format: ADME, organism-based; conditions: in vivo; outline: as §3
Plasma [38] = experiment: Biodistribution in Sprague-Dawley rat plasma at 300 umol/kg, sc after 4 hrs; format: ADME, organism-based; conditions: in vivo
Plasma [39] = experiment: Biodistribution in Sprague-Dawley rat plasma at 300 umol/kg, po after 4 hrs; format: ADME, organism-based; conditions: in vivo; outline: as §3
Rattus norvegicus [40] = experiment: Toxicity in non-iron-overloaded Sprague-Dawley rat assessed as survival at 63.3 umol/kg/day, po after 30 days by non-renal perfusion protocol; conditions: in vivo, 720 h

## COCCOCCOCCOc1ccc(C2=N[C@@](C)(C(=O)O)CS2)c(O)c1
Rattus norvegicus [1]
  Activity: 5.5%
Rattus norvegicus [2]
  Activity: 11.2%
Rattus norvegicus [3]
  Activity: 21.7%
Rattus norvegicus [4]
  Activity: >95%
Rattus norvegicus [5]
  Activity: >95%
Rattus norvegicus [6]
  Activity: >95%
Rattus norvegicus [7]
  Activity: 8.7%
Sapajus apella [8]
  Activity: 25.4%
Sapajus apella [9]
  Activity: 30.4%
Rattus norvegicus [10]
  Activity: Non-toxic
Rattus norvegicus [11]
  Activity: Non-toxic
Liver [12]
  Drug uptake: 339 nmol/g
Liver [13]
  Drug uptake: 159 nmol/g
Liver [14]
  Drug uptake: 132 nmol/g
Liver [15]
  Drug uptake: 144 nmol/g
Liver [16]
  Drug uptake: 67 nmol/g
Liver [17]
  Drug uptake: 35 nmol/g
Kidney [18]
  Drug uptake: 252 nmol/g
Kidney [19]
  Drug uptake: 114 nmol/g
Kidney [20]
  Drug uptake: 41 nmol/g
Kidney [21]
  Drug uptake: 69 nmol/g
Kidney [22]
  Drug uptake: 34 nmol/g
Kidney [23]
  Drug uptake: 10 nmol/g
Heart [24]
  Drug uptake: 35 nmol/g
Heart [25]
  Drug uptake: 17 nmol/g
Heart [26]
  Drug uptake: 9 nmol/g
Heart [27]
  Drug uptake: 9 nmol/g
Heart [28]
  Drug uptake: 5 nmol/g
Pancreas [29]
  Drug uptake: 30 nmol/g
Pancreas [30]
  Drug uptake: 25 nmol/g
Pancreas [31]
  Drug uptake: 30 nmol/g
Pancreas [32]
  Drug uptake: 9 nmol/g
Pancreas [33]
  Drug uptake: 13 nmol/g
Plasma [34]
  Drug uptake: 140 nmol/g
Plasma [35]
  Drug uptake: 64 nmol/g
Plasma [36]
  Drug uptake: 16 nmol/g
Plasma [37]
  Drug uptake: 32 nmol/g
Plasma [38]
  Drug uptake: 5 nmol/g
Plasma [39]
  Drug uptake: 2 nmol/g
Rattus norvegicus [40]
  Activity: Non-toxic

Source: ChEMBL document CHEMBL1157468, “Design, synthesis, and testing of non-nephrotoxic desazadesferrithiocin polyether analogues” (J Med Chem, 2008)
